Reference: ChEMBL document CHEMBL1145482, “Acquired echinocandin resistance in a Candida krusei isolate due to modification of glucan synthase” (Antimicrob Agents Chemother, 2007)
In brackets after ≈: the same amount, converted by molar mass. *1 amine or outer side, *2 acyl side, *3 side chain or, on linkers, in order; H or OH if unused. Where a SMILES comes first, the peptide text is derived from it. Bridges are numbered along the chain shown (N, C = ends). [ ]: non-standard residue; d: D form. The star is where a group is joined. hTyr(3S-OH,4S-OH,3'-OSO3H) = N[C@H](C(=O)O)[C@H](O)[C@@H](O)c1ccc(O)c(OS(=O)(=O)O)c1; pTerphenylCO(4''-OnC5H11) = CCCCCOc1ccc(-c2ccc(-c3ccc(C(=O)*)cc3)cc2)cc1; Orn(4R-OH,5R-OH) = O=C([C@H](C[C@@H](O)[C@@H](O)N[*:3])N[*:1])[*:2]; hTyr(3S-OH,4S-OH) = N[C@H](C(=O)O)[C@H](O)[C@@H](O)c1ccc(O)cc1; Pro(3S-OH,4S-Me) = C[C@H]1CN[C@H](C(=O)O)[C@H]1O; X1 = CCCCCOc1ccc(-c2cc(-c3ccc(C(=O)*)cc3)no2)cc1; Gln(3R-OH) = NC(=O)C[C@@H](O)[C@H](N)C(=O)O; Hyp = O=C(O)[C@@H]1C[C@@H](O)CN1

Tests used:
Pichia kudriavzevii [1] = experiment: Antifungal activity against Candida krusei 98 isolate from acute myelogenous leukemia patient by broth microdilution method; type: functional
Pichia kudriavzevii [2] = experiment: Antifungal activity against FKS1 T2080K mutation containing Candida krusei 100 isolate from acute myelogenous leukemia patient by broth microdilution method; type: functional
Pichia kudriavzevii [3] = experiment: Ratio of MIC of FKS1 T2080K mutation containing Candida krusei 100 isolate to MIC of Candida krusei 98 isolate from acute myelogenous leukemia patient by broth microdilution method; type: functional
[4] = target: 1,3-beta-D-glucan synthase subunit (Pichia kudriavzevii, UniProt Q4U2W2, F655C); experiment: Inhibition of FKS1 T2080K mutant from Candida krusei 100 isolate
Method in brief: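 Glucan synthase enzyme complex isolated from posttreatment strain Ck-100. Caspofungin titrated against the enzyme. Inhibition curve fitted with a two-site competition algorithm to give IC50 in ng/ml.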

[5] = target: 1,3-beta-D-glucan synthase subunit (Pichia kudriavzevii, UniProt Q4U2W2); experiment: Inhibition of FKS1 from Candida krusei 98 isolate
Method in brief: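 Glucan synthase enzyme complex isolated from the pretreatment clinical strain Ck-98 and titrated with the echinocandin. Inhibition curves were fitted with a sigmoidal variable-slope dose-response model to give IC50 in ng/ml.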

Chain of 1,3-beta-D-glucan synthase subunit (Pichia kudriavzevii, UniProt Q4U2W2, F655C) (Q4U2W2 entry or part of it F655C): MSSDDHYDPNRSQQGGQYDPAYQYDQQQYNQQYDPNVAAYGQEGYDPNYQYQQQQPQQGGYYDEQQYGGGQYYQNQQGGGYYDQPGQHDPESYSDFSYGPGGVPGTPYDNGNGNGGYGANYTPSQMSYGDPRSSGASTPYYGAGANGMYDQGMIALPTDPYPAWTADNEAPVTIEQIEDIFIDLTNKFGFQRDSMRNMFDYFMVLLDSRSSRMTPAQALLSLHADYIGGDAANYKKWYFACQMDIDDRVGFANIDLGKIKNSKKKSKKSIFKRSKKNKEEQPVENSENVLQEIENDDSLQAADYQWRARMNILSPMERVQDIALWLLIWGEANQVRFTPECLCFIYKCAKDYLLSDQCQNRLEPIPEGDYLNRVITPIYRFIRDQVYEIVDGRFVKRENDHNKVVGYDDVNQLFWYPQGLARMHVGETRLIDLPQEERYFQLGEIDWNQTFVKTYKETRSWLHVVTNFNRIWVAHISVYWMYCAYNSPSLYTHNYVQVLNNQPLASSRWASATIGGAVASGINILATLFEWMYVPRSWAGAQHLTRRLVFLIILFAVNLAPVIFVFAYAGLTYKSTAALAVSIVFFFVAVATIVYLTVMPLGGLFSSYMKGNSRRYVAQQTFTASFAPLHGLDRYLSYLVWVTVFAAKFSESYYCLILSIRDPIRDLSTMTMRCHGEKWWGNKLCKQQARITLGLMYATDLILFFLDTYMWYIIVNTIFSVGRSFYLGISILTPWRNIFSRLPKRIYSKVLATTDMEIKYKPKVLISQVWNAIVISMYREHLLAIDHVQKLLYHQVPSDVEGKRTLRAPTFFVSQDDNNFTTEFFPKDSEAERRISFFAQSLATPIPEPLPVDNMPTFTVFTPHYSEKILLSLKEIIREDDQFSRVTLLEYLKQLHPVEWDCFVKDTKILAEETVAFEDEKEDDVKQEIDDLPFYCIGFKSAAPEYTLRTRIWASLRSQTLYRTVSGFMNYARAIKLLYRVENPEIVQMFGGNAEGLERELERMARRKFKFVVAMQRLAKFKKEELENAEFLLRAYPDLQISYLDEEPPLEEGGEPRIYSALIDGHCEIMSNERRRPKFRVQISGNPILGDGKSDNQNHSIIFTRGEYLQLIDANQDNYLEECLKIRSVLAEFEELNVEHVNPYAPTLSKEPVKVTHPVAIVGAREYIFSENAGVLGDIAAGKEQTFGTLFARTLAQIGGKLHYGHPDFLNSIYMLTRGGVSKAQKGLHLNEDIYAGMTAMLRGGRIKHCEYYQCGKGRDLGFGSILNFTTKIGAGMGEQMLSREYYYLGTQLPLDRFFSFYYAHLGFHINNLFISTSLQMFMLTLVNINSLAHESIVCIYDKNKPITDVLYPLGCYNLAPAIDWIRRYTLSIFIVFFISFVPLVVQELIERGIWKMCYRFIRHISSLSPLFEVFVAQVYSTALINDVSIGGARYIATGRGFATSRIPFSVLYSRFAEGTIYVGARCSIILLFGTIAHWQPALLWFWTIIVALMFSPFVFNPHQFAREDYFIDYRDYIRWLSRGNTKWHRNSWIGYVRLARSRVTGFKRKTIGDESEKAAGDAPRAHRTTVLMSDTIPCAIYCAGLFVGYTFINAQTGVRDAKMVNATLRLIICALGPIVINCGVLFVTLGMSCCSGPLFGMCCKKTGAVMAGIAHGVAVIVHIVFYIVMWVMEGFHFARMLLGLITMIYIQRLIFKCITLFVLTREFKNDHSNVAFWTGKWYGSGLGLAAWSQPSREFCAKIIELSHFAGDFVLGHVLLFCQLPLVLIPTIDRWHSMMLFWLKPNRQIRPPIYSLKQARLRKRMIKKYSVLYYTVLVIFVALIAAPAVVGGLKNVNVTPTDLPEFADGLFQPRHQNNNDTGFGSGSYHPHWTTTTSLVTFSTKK
Chain of 1,3-beta-D-glucan synthase subunit (Pichia kudriavzevii, UniProt Q4U2W2) (Q4U2W2 whole entry): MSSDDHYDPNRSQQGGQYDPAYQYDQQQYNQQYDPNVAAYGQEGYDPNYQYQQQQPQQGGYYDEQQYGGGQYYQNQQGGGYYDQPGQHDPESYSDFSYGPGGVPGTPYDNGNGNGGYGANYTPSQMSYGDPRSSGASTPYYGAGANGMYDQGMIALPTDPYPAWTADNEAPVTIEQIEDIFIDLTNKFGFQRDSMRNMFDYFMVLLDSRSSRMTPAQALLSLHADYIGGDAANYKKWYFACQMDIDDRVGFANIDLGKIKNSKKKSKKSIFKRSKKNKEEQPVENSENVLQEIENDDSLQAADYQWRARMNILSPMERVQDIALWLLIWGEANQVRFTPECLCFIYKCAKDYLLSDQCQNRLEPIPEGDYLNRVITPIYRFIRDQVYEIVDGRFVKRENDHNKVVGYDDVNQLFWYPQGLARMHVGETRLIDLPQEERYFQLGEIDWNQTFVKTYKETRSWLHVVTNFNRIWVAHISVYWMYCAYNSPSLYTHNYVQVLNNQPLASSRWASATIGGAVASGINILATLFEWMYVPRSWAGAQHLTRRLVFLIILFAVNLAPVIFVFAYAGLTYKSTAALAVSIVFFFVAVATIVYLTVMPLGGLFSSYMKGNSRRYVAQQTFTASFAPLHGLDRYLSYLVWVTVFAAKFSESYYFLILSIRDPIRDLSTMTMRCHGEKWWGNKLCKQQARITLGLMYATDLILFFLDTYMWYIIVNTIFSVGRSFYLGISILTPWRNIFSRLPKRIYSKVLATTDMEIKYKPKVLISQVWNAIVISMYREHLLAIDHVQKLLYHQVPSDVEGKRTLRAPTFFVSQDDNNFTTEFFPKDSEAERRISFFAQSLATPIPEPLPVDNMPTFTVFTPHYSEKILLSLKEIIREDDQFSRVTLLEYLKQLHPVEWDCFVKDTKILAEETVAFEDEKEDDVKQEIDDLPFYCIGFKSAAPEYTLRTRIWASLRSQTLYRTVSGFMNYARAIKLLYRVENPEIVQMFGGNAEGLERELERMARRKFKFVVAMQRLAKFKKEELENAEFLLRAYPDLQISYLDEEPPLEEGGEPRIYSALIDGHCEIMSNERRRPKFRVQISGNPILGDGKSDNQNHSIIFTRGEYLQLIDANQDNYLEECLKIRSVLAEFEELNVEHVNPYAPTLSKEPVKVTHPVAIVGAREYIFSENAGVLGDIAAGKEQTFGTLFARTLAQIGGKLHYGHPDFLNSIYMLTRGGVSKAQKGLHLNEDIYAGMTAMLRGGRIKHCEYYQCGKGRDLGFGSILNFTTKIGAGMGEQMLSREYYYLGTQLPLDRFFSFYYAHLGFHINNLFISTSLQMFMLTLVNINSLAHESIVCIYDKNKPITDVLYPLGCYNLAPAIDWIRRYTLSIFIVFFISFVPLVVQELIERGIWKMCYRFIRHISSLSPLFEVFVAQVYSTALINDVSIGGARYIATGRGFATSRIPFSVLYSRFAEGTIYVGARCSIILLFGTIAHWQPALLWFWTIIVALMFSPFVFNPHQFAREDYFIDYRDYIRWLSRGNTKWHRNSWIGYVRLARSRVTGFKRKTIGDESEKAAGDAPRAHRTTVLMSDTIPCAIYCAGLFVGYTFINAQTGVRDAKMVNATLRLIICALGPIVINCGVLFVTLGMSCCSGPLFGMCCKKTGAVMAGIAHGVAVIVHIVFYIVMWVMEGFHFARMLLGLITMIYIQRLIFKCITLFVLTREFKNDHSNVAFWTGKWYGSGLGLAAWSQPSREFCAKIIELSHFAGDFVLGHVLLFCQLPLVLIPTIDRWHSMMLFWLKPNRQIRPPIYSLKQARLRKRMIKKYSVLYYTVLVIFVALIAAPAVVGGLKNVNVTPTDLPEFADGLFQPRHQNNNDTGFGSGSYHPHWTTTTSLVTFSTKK

CCCCCOc1ccc(-c2cc(-c3ccc(C(=O)N[C@H]4C[C@@H](O)[C@@H](O)NC(=O)[C@@H]5[C@@H](O)[C@@H](C)CN5C(=O)[C@H]([C@H](O)CC(N)=O)NC(=O)[C@H]([C@H](O)[C@@H](O)c5ccc(O)c(OS(=O)(=O)O)c5)NC(=O)[C@@H]5C[C@@H](O)CN5C(=O)[C@H]([C@@H](C)O)NC4=O)cc3)no2)cc1 [MICAFUNGIN] (X1-[Orn(4R-OH,5R-OH)]T[Hyp][hTyr(3S-OH,4S-OH,3'-OSO3H)][Gln(3R-OH)][Pro(3S-OH,4S-Me)]; lactam 1-C)
MIC (Pichia kudriavzevii [1]): 0.25 µg/mL (≈ 0.197 µM)
MIC (Pichia kudriavzevii [2]): 4 µg/mL (≈ 3.15 µM)
Ratio (Pichia kudriavzevii [3]): 16

CCCCCOc1ccc(-c2ccc(-c3ccc(C(=O)N[C@H]4C[C@@H](O)[C@@H](O)NC(=O)[C@@H]5[C@@H](O)[C@@H](C)CN5C(=O)[C@H]([C@@H](C)O)NC(=O)[C@H]([C@H](O)[C@@H](O)c5ccc(O)cc5)NC(=O)[C@@H]5C[C@@H](O)CN5C(=O)[C@H]([C@@H](C)O)NC4=O)cc3)cc2)cc1 [ANIDULAFUNGIN] ({pTerphenylCO(4''-OnC5H11)}-[Orn(4R-OH,5R-OH)]T[Hyp][hTyr(3S-OH,4S-OH)]T[Pro(3S-OH,4S-Me)]; lactam 1-C)
MIC (Pichia kudriavzevii [1]): 0.25 µg/mL (≈ 0.219 µM)
MIC (Pichia kudriavzevii [2]): 4 µg/mL (≈ 3.51 µM)
Ratio (Pichia kudriavzevii [3]): 16

CC[C@H](C)C[C@H](C)CCCCCCCCC(=O)N[C@H]1C[C@@H](O)[C@@H](NCCN)NC(=O)[C@@H]2[C@@H](O)CCN2C(=O)[C@H]([C@H](O)CCN)NC(=O)[C@H]([C@H](O)[C@@H](O)c2ccc(O)cc2)NC(=O)[C@@H]2C[C@@H](O)CN2C(=O)[C@H]([C@@H](C)O)NC1=O [CASPOFUNGIN]
MIC (Pichia kudriavzevii [1]): 0.25 µg/mL (≈ 0.229 µM)
MIC (Pichia kudriavzevii [2]): 8 µg/mL (≈ 7.32 µM)
IC50 [4]: 3610 nM
IC50 [5]: 6.22 nM
Ratio (Pichia kudriavzevii [3]): 32
